Source: PubChem BioAssay
Hits are enriched below; roughly 0.96% of the tested compounds scored in any of these assays.
LAP4 TOR yeast: yeast TOR pathway LAP4-GFP modulation; S. cerevisiae LAP4-GFP multiplex, flow cytometry GFP, 3 h; median GFP as percent of DMSO wells; actives 0.34% (n = 320,000); GFP response vs DMSO, % at 10 µM; AID 2023;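 active = GFP response vs DMSO above a set limit, about the screen mean plus 3 SD, cut at about 150% in these data; inconclusive = under 70 cell events counted for the yeast strain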
CIT2 TOR yeast: alters CIT2-GFP fluorescence in TOR pathway yeast screen; S. cerevisiae CIT2-GFP strain, flow cytometry, 3 h; 100 means same as DMSO wells; GFP response vs DMSO, % at 10 µM; actives 0.065% (n = 320,000);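 active = GFP response relative to DMSO above a set limit, near the screen mean plus 3 SD, cut at about 150% in these data; inconclusive = Fewer than 70 cells measured for a yeast strain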;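 also: ratio of well median GFP fluorescence to mean of DMSO wells on the plate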
AGP1 TOR yeast: alters AGP1-GFP fluorescence in TOR pathway yeast screen; GFP response vs DMSO, % at 10 µM; S. cerevisiae AGP1-GFP multiplex flow cytometry, 3 h; GFP as percent of DMSO wells; actives 0.02% (n = 320,000);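 active = GFP response relative to DMSO above a set limit, near screen average plus 3 SD, cut at about 150% in these data; inconclusive = fewer than 70 cells counted for the yeast strain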;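 also: median GFP channel fluorescence of the gated AGP1 strain per well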
MEP2 TOR yeast: alters MEP2-GFP fluorescence in TOR pathway yeast screen; S. cerevisiae MEP2-GFP strain, flow cytometry GFP, 3 h; 100% = DMSO control level; GFP response vs DMSO, % at 10 µM; actives 0.51% (n = 330,000); AID 2016;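 active = GFP response versus DMSO above a set limit, roughly screen mean plus 3 SD, cut at about 180% in these data; inconclusive = fewer than 70 cells counted for a yeast strain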;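 also: median GFP fluorescence of the barcode-gated MEP2-GFP cells per well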
T cell HTS: T cell immune modulators affecting CD8 T cell-vesicle binding. 2C CD8+ T cell-vesicle binding, flow cytometry; active compounds read low. actives 0.068% (n = 330,000). response (vesicle binding), % at 7 µM;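 active = response, share of CD8 T cells binding vesicles, and their 90th percentile fluorescence all below set limits, cut at about 80% in these data, passing the limit was not always enough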;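 also: values below 100% mean blocked vesicle binding to the CD8+ T cells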
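Material: 2C TCR transgenic mouse naive CD8+ T cells, MACS-purified. Also added: QL9-charged Drosophila Ld/ICAM-1/B7-1 vesicles. Timing: binding 1.5 h at 37 °C. Measured by: high-throughput flow cytometry with anti-B7-1 and anti-CD8 staining. Read-out: percent CD8+ FL2 mean versus row control. Controls: Unloaded micro-vesicles (low), QL9 vesicles with 0.7% DMSO (high).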
RPL19A TOR yeast: modulators of TOR pathway RPL19A-GFP in S. cerevisiae | S. cerevisiae RPL19A-GFP strain, flow cytometry, 3 h; active compounds read low | percent response vs DMSO, % at 10 µM | actives 0.3% (n = 330,000) | AID 2025;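 active = percent response vs DMSO below 50%; inconclusive = fewer than 70 events counted for the yeast strain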;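 also: median channel GFP fluorescence of the barcoded RPL19A-GFP strain; lower means less RPL19A-GFP as with rapamycin TOR inhibition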
A number is an active result; n = inactive; u = inconclusive; x = no result given; ! = not confirmed by another sample; [ ] = another dose, or the depositor's remark.

SMILES	LAP4 TOR yeast	CIT2 TOR yeast	AGP1 TOR yeast	MEP2 TOR yeast	T cell HTS	RPL19A TOR yeast
COc1cc(F)c(C2=CC(=O)C[C@H](c3ccc(Cl)cc3)C2)cc1F	n	n	n	n	n	n
C#CCNC(=O)C1=C[C@H](c2ccc3c(c2)OCO3)[C@@H](CCCO)[C@H](OCC)O1	n	u	u	300[may fluoresce violet]	n	46[may fluoresce violet]
N#C/C(=C\c1ccc2c(c1)OCCO2)C(=O)Nc1nccs1	n	n	n	n	n	n
Cc1cccc(NC(=O)c2cc3c(s2)-c2c(C)cccc2OC3)n1	n	u	n	222[may fluoresce violet]	n	n
Cc1ccc(S(=O)(=O)NNC(=O)c2cc3cc4ccccc4nc3s2)cc1	n	u	n	598[may fluoresce violet]	n	45[may fluoresce violet]
O=C(c1ccc2c(c1)OCO2)N1CCC(Cc2ccccc2)CC1	n	u	u	273[may fluoresce violet]	n	26[may fluoresce violet]
CCN(CC)CCNC(=O)c1ccc(NC(=O)c2ccc(C(=O)c3ccccc3)cc2)cc1	n	n	n	n	76	n
CC1=CC(=O)C(C(C)C)=CC1=NC(=O)c1ccc(C)cc1	n	n	n	n	n	n
COCCn1c(C)cc(C(=O)CN2CCCCC2)c1C	n	n	n	n	n	n
O=C(NCCOc1ccc2ccccc2c1)c1cncc(Br)c1	n	n	n	n	n	n
COC(=O)N/N=C/c1ccc(OS(=O)(=O)c2ccc(C)cc2)c(OC)c1	n	n	n	n	n	n
CNC(=O)c1[nH]cnc1C(=O)Nc1ccccn1	430[may fluoresce green]	435[may fluoresce green]	154[may fluoresce green]	622[may fluoresce green]	n	n
O=C(Nc1ccncc1)c1ccc(Cl)c(S(=O)(=O)N2CCCC2)c1	n	n	n	n	n	n
CN1CCc2c(sc3c2C(=O)NC(c2cccs2)N3)C1 (configuration not stated)	n	n	n	n	n	n
CCn1c2ccccc2c2cc(/C=N/n3cn[nH]c3=S)ccc21	160	n	n	n	n	n
CN=c1scc(C)n1/N=C/c1cc(Br)c(O)c(OC)c1	n	n	n	n	n	n
CN(C)Cc1c(O)c(Cl)cc2c3c(c(=O)oc12)CCCC3	n	u	n	175[may fluoresce violet]	n	n
CCc1cccc(NC(=O)c2ccc3c(=O)n4c(nc3c2)CCCCC4)c1	n	n	n	n	n	n
COCC(=O)Nc1cc([N+](=O)[O-])ccc1C	n	n	n	216	n	x
COCCNC(=O)C(c1ccc(C)cc1)N(Cc1ccccc1)C(=O)CCC(=O)Nc1ccccn1 (configuration not stated)	n	n	n	n	n	n
Cc1nn(-c2ccccc2)c(C)c1C1C(C#N)=C(N)Oc2n[nH]c(C)c21 (configuration not stated)	n	u	n	317[may fluoresce violet]	n	43[may fluoresce violet]
O=C(NCCCN1CCOCC1)C(=O)N/N=C/c1ccc(F)cc1	n	n	n	n	n	n
COC(=O)c1cc(=O)nc2sccn12	n	n	n	n	n	n
CCCC(=O)N1CCN(c2nc3ccccc3s2)CC1	n	n	n	n	n	n
CC1=C/C(=C/N(C)C)C(=O)O1	n	u	u	u	n	19[may fluoresce violet]
SMILES	LAP4 TOR yeast	CIT2 TOR yeast	AGP1 TOR yeast	MEP2 TOR yeast	T cell HTS	RPL19A TOR yeast
CCN(CC)C(=S)SCC(=O)c1ccccc1	n	x	n	n	n	n
CCc1oc2ccccc2c1C(=O)CCN1CCCCC1	154	n	n	n	n	n
Cc1ccc2nc(SCCCCOc3ccccc3)[nH]c2c1	n	n	n	n	n	n
CCc1c(C)c2cc(Cl)c(O)c(CN(C)C)c2oc1=O	n	n	n	193	n	n
CNC(=O)c1c(O)c2cccc3c2n(c1=O)CC3	n	n	n	n	n	n
C=CCC1CCC/C(=N\NS(=O)(=O)c2ccc(C)cc2)C1 (configuration not stated)	n	n	n	n	n	n
O=C(OCc1cccc([N+](=O)[O-])c1)c1cnccn1	n	n	n	175	n	n
O=C(NCC(c1cccnc1)N1CCOCC1)Nc1ccccc1 (configuration not stated)	n	u	u	189[may fluoresce violet]	n	23[may fluoresce violet]
COc1ccc2[nH]cc(/C=C/c3cc[n+](C)cc3)c2c1	n	u	u	369[may fluoresce violet]	n	n
COc1cc(C)nc(NCc2ccccc2)n1	n	x	n	n	n	n
CC(C)[C@H](NC(=O)c1ccco1)C(=O)OCC(=O)Nc1cccc(F)c1	n	n	n	n	n	n
CC(C)CNC(=O)c1nc(-c2ccccc2)n(-c2ccccc2)n1	n	u	u	515[may fluoresce violet]	n	20[may fluoresce violet]
CCOC(=O)C1(CC2CCCCO2)CCN(S(=O)(=O)c2ccc(C)s2)CC1 (configuration not stated)	n	n	n	n	13	n
N=c1c(C(=O)NCCN2CCOCC2)cc2c(=O)n3ccccc3nc2n1CCCN1CCOCC1	n	u	u	247[may fluoresce violet]	n	n
O=C(CCN1CCCCC1)c1ccccc1	n	n	n	n	n	n
COc1ccccc1N1CCN(C(=O)c2cc(=O)c3c(C)cc(C)cc3o2)CC1	u	u	u	u	n	40[may fluoresce violet]
CCOc1ccccc1NC(=O)c1nc[nH]c1C(=O)Nc1ccccc1OCC	n	n	n	n	n	n
CC1CCN(C(=O)Cn2cc(S(=O)(=O)CC(=O)N3CCOCC3)c3ccccc32)CC1	n	n	n	n	n	n
COc1cc(/C=N/NC(=O)CSc2n[nH]c(=O)[nH]c2=O)cc(OC)c1O	n	n	n	n	n	n
COC(=O)[C@H](CCSC)NC(=O)Nc1cc(OC)cc(OC)c1	n	n	n	n	n	n
O=C1[C@H]2[C@@H](c3ccc(Cl)cc3)N3C(=O)N(c4cccc(Cl)c4)C(=O)[C@@]3(Cc3ccccc3)[C@H]2C(=O)N1C1CCCCC1	n	n	n	n	n	n
O=C(CCc1nc2ccccc2c(=O)[nH]1)Nc1cc(C(F)(F)F)ccc1N1CCCC1	n	n	n	n	n	n
